Results on ten compounds are retold here after BindingDB's records for doi:10.1021/jm0301484 (Organix, 2003).

Where “and” joins values, the source holds several entries; their conditions need not be identical. Equal entries are not always repeated.

In assay [1] the target is Sodium-dependent dopamine transporter. Put plainly: In vitro affinity for dopamine transporter in Rhesus (Macaca mulatta) or Cynomolgus (Macaca fasicularis) monkey striata using [3H]WIN-35428 displacement. The essentials:
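Caudate-putamen membranes homogenized in ice-cold 50 mM Tris-HCl pH 7.4 and washed by centrifugation. Competition with fixed [3H]WIN 35,428 (0.3 nM) at 4 mg original wet tissue/mL in 50 mM Tris-HCl with 100 mM NaCl. Incubated 2 h at 0-4 °C, filtered on GF/B presoaked in 0.1% BSA, scintillation counting. Triplicate, 2-3 brains; IC50.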

Assay [2] has as its target Sodium-dependent serotonin transporter. Nature of the assay: In vitro affinity for serotonin transporter in Rhesus (Macaca mulatta) or Cynomolgus (Macaca fasicularis) monkey striata using [3H]citalopram displacement. In a few lines:
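Cynomolgus or rhesus caudate-putamen homogenised in ice-cold 50 mM Tris-HCl, pH 7.4, and washed by centrifugation. Membranes (4 mg original wet weight/mL) were incubated with 1 nM [3H]citalopram and a range of test drug concentrations in buffer with 100 mM NaCl, 2 h at 0–4 °C.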

For `CCC(=O)C1C(c2ccc(F)cc2)CC2CCC1N2CCCN1CC[S][Re]2(=[O])[S]CC[N]2C(=O)C1` [(1R,12S) -N-[ (2-( (3'-N-propyl-3''alpha-(4-fluorophenyl)tropane-2''beta-propionyl) (2-mercaptoethyl)amino) -2-aminoethanethiolato]rhenium(v)oxide], the IC50 in assay [1] was 3 nM and 5.9 nM and 1.5 nM.
Consider `CCC(=O)C1=C(c2ccc(Cl)c(Cl)c2)CC2CCC1N2CCCN1CC[S][Re]2(=[O])[S]CC[N]2C(=O)C1` (stereo not drawn) [N-[ (2-( (3'-N-propyl-(1''R) -3''-(3,4-dichlorophenyl)trop-2''-ene-2''--1-propanoyl) (2-mercaptoethyl)amino)acetyl) -2-aminoethanethiolato)rhenium(V) oxide], for which the results for the IC50 in assay [2] and in assay [1] were 2000 nM and 1200 nM, respectively.
For the compound `COC(=O)C1=C(c2ccc3ccccc3c2)CC2CCC1N2CCCN1CC[S][Re]2(=[O])[S]CC[N]2C(=O)C1` (configuration not stated) [O-1185], the results for the concentration for half-maximal inhibition (IC50) in assay [2] and in assay [1] were 964 nM and 63.4 nM, respectively.
With `COC(=O)C1C(c2ccc3ccccc3c2)CC2CCC1N2CCCN1CC[S][Re]2(=[O])[S]CC[N]2C(=O)C1` (configuration not stated) [O-2130], the concentration for half-maximal inhibition (IC50) in assay [2] was 120 nM; in assay [1], 4 nM and 3.64 nM.
Take `CCC(=O)C1=C(c2ccc(F)cc2)CC2CCC1N2CCCN1CC[S][Re]2(=[O])[S]CC[N]2C(=O)C1` (stereo not drawn) [N-[ (2-( (3'-N-propyl-(1''R) -3''-(4-flurophenyl)trop-2''-ene-2''--1-propanoyl) (2-mercaptoethyl)amino)acetyl) -2-aminoethanethiolato)rhenium(V) oxide]: the IC50 was 2100 nM in assay [2] and 660 nM in assay [1].
`COC(=O)C1=C(c2ccc(Cl)c(Cl)c2)CC2CCC1N2CCCN1CC[S][Re]2(=[O])[S]CC[N]2C(=O)C1` (stereo not drawn) [N-[ (2-( (3'-N-propyl-(1''R) -3''-(3,4-dichlorophenyl)trop-2''-ene-2''--carbomethoxy) (2-mercaptoethyl)amino)acetyl) -2-aminoethanethiolato)rhenium(V) oxide]: the concentration for half-maximal inhibition (IC50) in assay [2] was 1690 nM; in assay [1] it was 60 nM.
The compound `COC(=O)C1C(c2ccc(Cl)c(Cl)c2)CC2CCC1N2CCC[N+]12CC[S][Re]13(=[O])[S]CC[N]3C(=O)C2` (stereo not drawn) [[N-[2-[(3'-N'-Propyl-3''beta-(3,4-dichlorophenyl)tropane-2''beta-carboxylic acid methyl ester)(2-mercaptoethyl)amino]acetyl]-2-aminoethanethiolato]rhenium(V) oxide] yielded a half-inhibitory concentration (IC50) in assay [2] of 639 nM.
Consider `COC(=O)C1=C(c2ccc(F)cc2)CC2CCC1N2CCCN1CC[S][Re]2(=[O])[S]CC[N]2C(=O)C1` (stereo not drawn) [N-[ (2-( (3'-N-propyl-(1''R) -3''beta-(4-fluorophenyl)trop-2''-ene-2''--carbomethoxy) (2-mercaptoethyl)amino)acetyl) -2-aminoethanethiolato)rhenium(V) oxide], for which the concentration for half-maximal inhibition (IC50) in assay [2] was determined as 4000 nM; in assay [1], 3500 nM.
`COC(=O)C1C(c2ccc(F)cc2)CC2CCC1N2CCCN1CC[S][Re]2(=[O])[S]CC[N]2C(=O)C1` (stereo not drawn) [Diastereiosomer of [N-[2-[(3'-N'-Propyl-3''beta-(4-fluorophenyl)tropane-2''beta-carboxylic acid methyl ester)(2-mercaptoethyl)amino]acetyl]-2-aminoethanethiolato]rhenium(V) oxide]: the half-inhibitory concentration (IC50) in assay [1] was 3.8 nM and 2.9 nM.
`CCC(=O)C1C(c2ccc(Cl)c(Cl)c2)CC2CCC1N2CCCN1CC[S][Re]2(=[O])[S]CC[N]2C(=O)C1` (stereo not drawn) [N-[ (2-( (3'-N-propyl-(1''R) -3''beta-(3,4-dichlorophenyl)tropane-2''-beta-1-propanoyl) (2-mercaptoethyl)amino)acetyl) -2-aminoethanethiolato)rhenium(V) oxide]: the IC50 in assay [2] is 337 nM; in assay [1], 5 nM and 5.3 nM.

Usually IC50 stands for the concentration that gives 50% inhibition.
